Results taken from ChEMBL document CHEMBL3108732, “Synthesis and evaluation of analogues of N-phthaloyl-l-tryptophan (RG108) as inhibitors of DNA methyltransferase 1” (J Med Chem, 2014).
Activity calls are given as the source filed them. The calls are words filed in the database; no cut-off is given here.

Tests used:
[1] = system: DU-145; experiment: Cytotoxicity against human DU145 cells after 72 hrs by MTS assay; type: functional; details: DU-145, 72 h, read-out: TC50 (the source's name)
[2] = target: T1, DNA (cytosine-5)-methyltransferase 1 (Homo sapiens, UniProt P26358); experiment: Inhibition of human recombinant DNMT1 expressed in […] assessed as inhibition of tritiated methyl incorporation from [3H]-labeled AdoMet into hemimethylated DNA duplex after 2 hrs by liquid scintillation counting analysis; type: cell-based
T1 sequence (P26358 whole entry): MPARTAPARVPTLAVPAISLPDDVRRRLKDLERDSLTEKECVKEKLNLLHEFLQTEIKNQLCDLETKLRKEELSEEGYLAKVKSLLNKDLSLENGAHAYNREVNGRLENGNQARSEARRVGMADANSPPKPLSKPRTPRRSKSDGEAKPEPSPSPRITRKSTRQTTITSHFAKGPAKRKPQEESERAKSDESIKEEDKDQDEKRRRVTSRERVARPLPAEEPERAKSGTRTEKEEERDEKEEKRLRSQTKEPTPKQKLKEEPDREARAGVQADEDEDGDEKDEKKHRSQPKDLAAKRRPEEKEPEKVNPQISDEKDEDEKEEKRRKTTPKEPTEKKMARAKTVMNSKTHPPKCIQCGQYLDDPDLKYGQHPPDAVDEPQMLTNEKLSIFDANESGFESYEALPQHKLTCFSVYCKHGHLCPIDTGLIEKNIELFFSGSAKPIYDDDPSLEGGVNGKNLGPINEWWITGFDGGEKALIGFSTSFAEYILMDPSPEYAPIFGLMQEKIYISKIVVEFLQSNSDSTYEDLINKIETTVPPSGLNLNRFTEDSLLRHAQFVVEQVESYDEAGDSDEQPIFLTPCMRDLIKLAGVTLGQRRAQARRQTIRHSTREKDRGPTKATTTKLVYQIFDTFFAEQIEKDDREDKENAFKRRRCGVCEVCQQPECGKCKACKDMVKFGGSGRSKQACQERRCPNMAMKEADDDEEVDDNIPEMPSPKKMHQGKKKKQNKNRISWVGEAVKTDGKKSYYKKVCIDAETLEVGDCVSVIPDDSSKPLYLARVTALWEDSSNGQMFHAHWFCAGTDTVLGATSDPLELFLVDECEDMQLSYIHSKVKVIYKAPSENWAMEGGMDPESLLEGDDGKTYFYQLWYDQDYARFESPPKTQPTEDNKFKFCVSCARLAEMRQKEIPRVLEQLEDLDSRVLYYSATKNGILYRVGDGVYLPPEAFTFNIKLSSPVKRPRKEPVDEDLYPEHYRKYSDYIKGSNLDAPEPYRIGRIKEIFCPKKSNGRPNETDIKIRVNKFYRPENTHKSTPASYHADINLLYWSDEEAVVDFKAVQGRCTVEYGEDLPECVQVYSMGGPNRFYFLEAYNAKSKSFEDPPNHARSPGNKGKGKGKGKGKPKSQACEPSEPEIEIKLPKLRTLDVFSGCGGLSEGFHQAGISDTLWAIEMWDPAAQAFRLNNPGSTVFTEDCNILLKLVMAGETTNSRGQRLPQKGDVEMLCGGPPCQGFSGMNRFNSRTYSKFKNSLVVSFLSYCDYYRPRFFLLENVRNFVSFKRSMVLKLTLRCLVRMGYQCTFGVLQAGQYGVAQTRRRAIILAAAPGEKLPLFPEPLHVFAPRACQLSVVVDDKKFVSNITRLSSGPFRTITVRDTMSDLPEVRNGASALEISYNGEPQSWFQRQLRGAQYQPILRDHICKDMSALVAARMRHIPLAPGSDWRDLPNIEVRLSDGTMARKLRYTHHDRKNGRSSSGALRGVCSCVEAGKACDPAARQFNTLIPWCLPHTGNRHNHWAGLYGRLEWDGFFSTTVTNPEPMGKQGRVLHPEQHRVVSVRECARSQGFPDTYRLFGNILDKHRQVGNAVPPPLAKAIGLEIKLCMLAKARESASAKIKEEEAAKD
Outline: (§1)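 Human recombinant DNMT1 transferred tritiated methyl from [3H]-AdoMet onto a short hemimethylated DNA duplex carrying 8 CpGs, and direct incorporation of the radiolabel was measured. Compounds were first screened at a single concentration.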

[3] = target: T1, DNA (cytosine-5)-methyltransferase 1; experiment: Inhibition of human recombinant DNMT1 expressed in […] assessed as inhibition of tritiated methyl incorporation from [3H]-labeled AdoMet into hemimethylated DNA duplex at 500 uM after 2 hrs by liquid scintillation counting analysis relative to control; type: cell-based; outline: as §1
[4] = Inhibition of Spiroplasma M.SssI using unmethylated DNA as substrate after 2 hrs by agarose gel electrophoresis
[5] = target: DNA (cytosine-5)-methyltransferase 3A (Mus musculus) (UniProt O88508); experiment: Binding affinity to mouse Dnmt3A catalytic domain assessed as inhibition of AdoHcy binding at 0.85 mM by WaterLOGSY spectroscopic analysis
[6] = Inhibition of Escherichia coli DAM by [3H]-SAM incorporation assay
Outline: (§2)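 In vitro methyltransferase activity was quantified with a biotin–avidin microplate kinetic assay based on [3H]-SAM incorporation. G9a was tested up to 1 mM.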

[7] = Inhibition of G9a (unknown origin) by [3H]-SAM incorporation assay; outline: as §2

| SMILES | IC50 [2] | inhibition [3] | CC50 [1] | further results |
| --- | --- | --- | --- | --- |
| O=C(O)[C@@H]1[C@H](Cc2c[nH]c3ccccc23)CCN1C(=O)c1ccc2ccccc2c1 | 128 µM |  | 280 µM |  |
| O=C(O)[C@H](Cc1c[nH]c2ccccc12)NSc1ccc([N+](=O)[O-])cc1[N+](=O)[O-] | 40 µM |  | 103 µM |  |
| O=C(O)[C@H](Cc1cc(=O)[nH]c2ccccc12)N1C(=O)c2ccccc2C1=O |  | inactive |  |  |
| O=C(O)C1C(Cc2c[nH]c3ccccc23)CCN1C(=O)c1ccc2ccccc2c1 (stereo not given) |  | 50% |  |  |
| O=C(O)[C@@H]1[C@H](Cc2c[nH]c3ccccc23)CCN1Sc1ccc([N+](=O)[O-])cc1[N+](=O)[O-] | 80 µM |  | 250 µM |  |
| O=C(O)[C@H](Cc1c[nH]c2ccccc12)n1c(=O)[nH]c2ccccc2c1=O |  | inactive |  |  |
| O=C(O)[C@H](Cc1c[nH]cn1)N1C(=O)c2ccccc2C1=O |  | inactive |  |  |
| O=C(O)[C@H](Cc1csc2ccccc12)N1C(=O)c2ccccc2C1=O | 230 µM |  |  |  |
| NC(=O)[C@H](Cc1c[nH]c2ccccc12)N1C(=O)c2ccccc2C1=O |  | inactive |  |  |
| O=C(O)[C@@H]1[C@H](Cc2c[nH]c3ccccc23)CCN1C(=O)CN1C(=O)c2ccccc2C1=O |  | inactive |  |  |
| O=C(O)[C@H](Cc1ccccc1)N1C(=O)c2ccccc2C1=O |  | inactive |  |  |
| O=C(O)C1C(Cc2c[nH]c3ccccc23)CCN1C(=O)c1ccccc1 (stereo not given) |  | 50% |  | IC50 [6]: > 750 µM; IC50 [7]: > 1000 µM |
| O=C(O)CN1C(=O)c2ccccc2C1=O |  | inactive |  |  |

More lines, main results first:

| IC50 [2] | inhibition [3] | SMILES | CC50 [1] | further results |
| --- | --- | --- | --- | --- |
| 20 µM |  | O=C(O)[C@H](Cc1c[nH]c2ccccc12)NSc1ncccc1[N+](=O)[O-] | 211 µM |  |
|  | inactive | O=C(O)[C@@H](Cc1c[nH]c2ccccc12)CN1C(=O)c2ccccc2C1=O |  |  |
|  | inactive | O=C(O)C[C@H](Cc1c[nH]c2ccccc12)N1C(=O)c2ccccc2C1=O |  |  |
|  | inactive | O=C(CN1C(=O)c2ccccc2C1=O)N[C@@H](Cc1c[nH]c2ccccc12)C(=O)O |  |  |
|  | inactive | N[C@@H](Cc1c[nH]c2ccccc12)C(=O)O |  |  |
| 98 µM |  | O=C(O)[C@@H]1[C@H](Cc2c[nH]c3ccccc23)CCN1C(=O)c1ccccc1 | 230 µM |  |
|  | inactive | O=C(O)[C@H](Cc1c[nH]c2ccccc12)CN1C(=O)c2ccccc2C1=O |  |  |
| 73 µM |  | O=C(O)[C@H]1[C@@H](Cc2c[nH]c3ccccc23)CCN1C(=O)c1ccccc1 | 232 µM |  |
| 50 µM |  | O=C(O)[C@H]1[C@@H](Cc2c[nH]c3ccccc23)CCN1C(=O)c1ccc2ccccc2c1 | 130 µM |  |
| 390 µM |  | O=C(O)[C@H](Cc1c[nH]c2ccccc12)N1C(=O)c2ccccc2C1=O | 660 µM | IC50 [4]: 0.115 µM; inhibition [5]: 50% |
